Series [1] has as its system Enterococcus faecalis. In words: Antimicrobial activity against Enterococcus faecalis ATCC 49532 after 24 hrs by Kirby-Bauer agar diffusion assay. The series is classed as functional. The method, boiled down: (§1)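 Modified Kirby-Bauer well diffusion. Overnight LB cultures (18–24 h) were standardized in 0.9% saline to 0.5 McFarland and mixed into melted MHII agar at 47–50 °C, giving ~5×10³ CFU/mL. 9 mm wells received 50 µL of 2.0 mM compound in 10:1 MeOH:DMSO. Plates were incubated 24 h at 37 °C, then growth-inhibition zone diameter was measured (mm) by caliper.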
(A growth-free zone around the sample is the usual read-out of agar diffusion tests.)

Series [2] has as its system Staphylococcus aureus. The series is described as follows: Antimicrobial activity against Staphylococcus aureus SG511 assessed after 18 hrs by broth microdilution method. The series is classed as functional. The conditions noted are these: SG511, 18 h. The method, boiled down: (§2)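 CLSI broth microdilution in cation-adjusted MHII broth. 20 mM DMSO stocks were diluted to 512 µM, then serially 2-fold, giving final 128–0.0625 µM with 5×10⁵ CFU/mL inoculum. Incubated 18 h at 37 °C. MIC90 was the lowest concentration giving 90% inhibition by visual turbidity versus DMSO wells. Run in triplicate.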
(Dilution methods test growth across graded concentrations, often in twofold steps.)

The subject of series [3] is Micrococcus luteus. In words: Antimicrobial activity against Micrococcus luteus ATCC 10240 assessed after 18 hrs by broth microdilution method. The series is classed as functional. The conditions noted are these: ATCC 10240, 18 h. The method, boiled down: as §2
For series [4], the system named is Enterococcus faecalis. The series is described as follows: Antimicrobial activity against Enterococcus faecalis ATCC 49532 assessed after 18 hrs by broth microdilution method. The conditions noted are these: ATCC 49532, 18 h. The format is functional. The gist of the method:
as §2

A further series deals with PC-3. The series is described as follows: Cytotoxicity against human PC3 cells. The series is classed as cell-based.
Series [5] deals with Staphylococcus aureus. In words: Antimicrobial activity against Staphylococcus aureus SG511 after 24 hrs by Kirby-Bauer agar diffusion assay. The series is classed as functional. The gist of the method: as §1
For a further series, the system named is HeLa. The series is described as follows: Cytotoxicity against human HeLa cells. The series is classed as cell-based.
A further series relates to MCF7. In words: Cytotoxicity against human MCF7 cells. The series is classed as cell-based.
The test system of series [6] is Micrococcus luteus. In words: Antimicrobial activity against Micrococcus luteus ATCC 10240 after 24 hrs by Kirby-Bauer agar diffusion assay. The series is classed as functional. The method, boiled down:
as §1

These results are taken from ChEMBL document CHEMBL1914331, “N-O chemistry for antibiotics: discovery of N-alkyl-N-(pyridin-2-yl)hydroxylamine scaffolds as selective antibacterial agents using nitroso Diels-Alder and ene chemistry” (J Med Chem, 2011).

Values after ≈ are worked out from the molar mass of the structure shown. A value given as a limit tells only on which side of the number the result lay.

For orientation: MIC90 means an inhibitory concentration at the 90% level, which refers to growth in some studies and to a panel of isolates in others. Regarding `ON(CCc1ccccc1)c1ccccn1`, the “diameter of the inhibition zone (DIZ)” value in the series on Enterococcus faecalis [1] is reported as 15 mm; in the series with Staphylococcus aureus [5], 0 mm; with Micrococcus luteus [6] it was 16 mm. Besides, the MIC90 with Staphylococcus aureus [2] is more than 128 µM; in the series with Micrococcus luteus [3], 128 µM (≈ 27.4 µg/mL); with Enterococcus faecalis [4], more than 128 µM. In addition, the Activity result in the series on PC-3, in the series with HeLa and in the series on MCF7 was “Non-toxic” in each case.

Consider `C=CCN(O)c1ccccn1`, for which the results for the “diameter of the inhibition zone (DIZ)” value with Enterococcus faecalis [1], in the series on Staphylococcus aureus [5] and in the series with Micrococcus luteus [6] were 12 mm, 0 mm and 14 mm, respectively. The MIC90 against Staphylococcus aureus [2], against Micrococcus luteus [3] and against Enterococcus faecalis [4] was more than 128 µM throughout. In addition, the Activity result in the series with PC-3, in the series with HeLa and in the series with MCF7 was “Non-toxic” each time.

With `ON(Cc1cccc(Oc2ccccc2)c1)c1ccccn1`, the results for the “diameter of the inhibition zone (DIZ)” value in the series on Enterococcus faecalis [1], in the series on Staphylococcus aureus [5] and in the series with Micrococcus luteus [6] were 0 mm, 13 mm and 12 mm, respectively. The MIC90 with Staphylococcus aureus [2], against Micrococcus luteus [3] and in the series on Enterococcus faecalis [4] was more than 128 µM throughout. Further, the Activity entry with PC-3, in the series with HeLa and with MCF7 was “Non-toxic” throughout.

In the case of `ON(Cc1ccc(C(F)(F)F)cc1)c1ccccn1`, the “diameter of the inhibition zone (DIZ)” value was found to be 15 mm in the series with Enterococcus faecalis [1], 15 mm with Staphylococcus aureus [5] and 16 mm with Micrococcus luteus [6]. Moreover, the MIC90 is more than 128 µM against Staphylococcus aureus [2], 128 µM (≈ 34.3 µg/mL) with Micrococcus luteus [3] and more than 128 µM in the series with Enterococcus faecalis [4]. In addition, the Activity result with PC-3, in the series on HeLa and in the series on MCF7 was “Non-toxic” each time.

Consider `ON(Cc1ccc(OC(F)(F)F)cc1)c1ccccn1`, for which the “diameter of the inhibition zone (DIZ)” value in the series with Enterococcus faecalis [1] is given as 15 mm; in the series on Staphylococcus aureus [5] it was 14 mm; in the series on Micrococcus luteus [6] it was 17 mm. Moreover, the MIC90 with Staphylococcus aureus [2] is more than 128 µM; in the series on Micrococcus luteus [3], 128 µM (≈ 36.4 µg/mL); against Enterococcus faecalis [4], more than 128 µM. The Activity result with PC-3, in the series on HeLa and in the series with MCF7 was “Non-toxic” in each case.

On to `CC(=O)ON(Cc1ccccc1)c1ccccn1`, for which the “diameter of the inhibition zone (DIZ)” value in the series on Enterococcus faecalis [1] amounted to 11 mm; in the series with Staphylococcus aureus [5], 12 mm; in the series on Micrococcus luteus [6], 20 mm. For the same compound, the MIC90 is more than 128 µM with Staphylococcus aureus [2], 128 µM (≈ 31 µg/mL) in the series on Micrococcus luteus [3] and more than 128 µM against Enterococcus faecalis [4]. Further, the Activity entry with PC-3, in the series with HeLa and in the series with MCF7 was “Non-toxic” each time.

For `ON(Cc1ccccc1)c1cccnc1`, the figures for the “diameter of the inhibition zone (DIZ)” value in the series with Enterococcus faecalis [1], with Staphylococcus aureus [5] and in the series on Micrococcus luteus [6] were 0 mm, 16 mm and 15 mm, respectively. In addition, the values for the MIC90 in the series on Staphylococcus aureus [2], in the series on Micrococcus luteus [3] and in the series on Enterococcus faecalis [4] were more than 128 µM, not below 128 µM and more than 128 µM, respectively. Besides, the Activity entry in the series on PC-3, with HeLa and in the series with MCF7 was “Non-toxic” throughout.

As to `ON(Cc1ccccc1)Cc1ccccn1`, the “diameter of the inhibition zone (DIZ)” value with Enterococcus faecalis [1], with Staphylococcus aureus [5] and in the series with Micrococcus luteus [6] was 0 mm throughout. In addition, the MIC90 against Staphylococcus aureus [2], with Micrococcus luteus [3] and against Enterococcus faecalis [4] was more than 128 µM throughout. Besides, the Activity entry with PC-3, in the series with HeLa and in the series on MCF7 was “Non-toxic” each time.

`c1ccc(CNc2ccccn2)cc1`: the “diameter of the inhibition zone (DIZ)” value in the series on Enterococcus faecalis [1], with Staphylococcus aureus [5] and in the series with Micrococcus luteus [6] was 0 mm throughout. Besides, the MIC90 against Staphylococcus aureus [2], with Micrococcus luteus [3] and in the series on Enterococcus faecalis [4] was more than 128 µM each time. For the same compound, the Activity result in the series with PC-3, in the series on HeLa and in the series with MCF7 was “Non-toxic” each time.

For `CO[C@H]1C=CCC[C@@H]1N(O)c1ccc(Br)cn1` (racemic), the “diameter of the inhibition zone (DIZ)” value with Enterococcus faecalis [1] is on record as 20 mm; with Staphylococcus aureus [5], 18 mm; in the series on Micrococcus luteus [6] it was 34 mm. The MIC90 with Staphylococcus aureus [2] is not below 128 µM; against Micrococcus luteus [3], 4 µM (≈ 1.2 µg/mL); in the series on Enterococcus faecalis [4] it was more than 128 µM. The Activity entry in the series on PC-3, with HeLa and in the series with MCF7 was “Non-toxic” each time.

`C=C(C)C(C)N(O)c1ccccn1` (racemic): the results for the “diameter of the inhibition zone (DIZ)” value with Enterococcus faecalis [1], in the series with Staphylococcus aureus [5] and in the series with Micrococcus luteus [6] were 22 mm, 18 mm and 31 mm, respectively. Moreover, the MIC90 was 128 µM (≈ 22.8 µg/mL) in the series on Staphylococcus aureus [2], 8 µM (≈ 1.43 µg/mL) with Micrococcus luteus [3] and more than 128 µM against Enterococcus faecalis [4]. Also, the Activity entry in the series with PC-3, in the series with HeLa and in the series with MCF7 was “Non-toxic” each time.

Regarding `C=C(C)C(C)N(O)c1ccc2ccccc2n1` (racemic), the “diameter of the inhibition zone (DIZ)” value in the series with Enterococcus faecalis [1] is 13 mm; in the series with Staphylococcus aureus [5], 13 mm; with Micrococcus luteus [6], 31 mm. In addition, the MIC90 in the series on Staphylococcus aureus [2] was 128 µM (≈ 29.2 µg/mL); in the series on Micrococcus luteus [3] it was 8 µM (≈ 1.83 µg/mL); with Enterococcus faecalis [4] it was more than 128 µM. For the same compound, the Activity result in the series with PC-3, in the series with HeLa and with MCF7 was “Non-toxic” throughout.

Take `C=C(C)C(C)N(O)c1cc(C)on1` (racemic): the “diameter of the inhibition zone (DIZ)” value amounted to 13 mm in the series on Enterococcus faecalis [1], 0 mm in the series on Staphylococcus aureus [5] and 21 mm in the series with Micrococcus luteus [6]. The MIC90 against Staphylococcus aureus [2] is more than 128 µM; against Micrococcus luteus [3] it was 64 µM (≈ 11.7 µg/mL); against Enterococcus faecalis [4], more than 128 µM. Moreover, the Activity entry with PC-3, in the series with HeLa and in the series with MCF7 was “Non-toxic” each time.

With `C=C(C)C(C)N(O)c1cccc(CC)n1` (racemic), the “diameter of the inhibition zone (DIZ)” value in the series on Enterococcus faecalis [1] is 22 mm; in the series on Staphylococcus aureus [5], 11 mm; in the series on Micrococcus luteus [6] it was 52 mm. In addition, the MIC90 against Staphylococcus aureus [2] is more than 128 µM; in the series with Micrococcus luteus [3], 2 µM (≈ 0.413 µg/mL); against Enterococcus faecalis [4] it was more than 128 µM. Also, the Activity entry with PC-3, in the series with HeLa and with MCF7 was “Non-toxic” in each case.

In the case of `C=C(C)C(C)N(O)c1cc(C)ccn1` (racemic), the figures for the “diameter of the inhibition zone (DIZ)” value in the series with Enterococcus faecalis [1], in the series with Staphylococcus aureus [5] and with Micrococcus luteus [6] were 22 mm, 20 mm and 29 mm, respectively. Further, the MIC90 against Staphylococcus aureus [2] was 128 µM (≈ 24.6 µg/mL); against Micrococcus luteus [3], 4 µM (≈ 0.769 µg/mL); against Enterococcus faecalis [4] it was more than 128 µM. In addition, the Activity entry with PC-3, with HeLa and with MCF7 was “Non-toxic” throughout.

On to `C=C(C)C(C)N(O)c1ncccc1C` (racemic), for which the results for the “diameter of the inhibition zone (DIZ)” value in the series with Enterococcus faecalis [1], in the series on Staphylococcus aureus [5] and in the series with Micrococcus luteus [6] were 19 mm, 10 mm and 25 mm, respectively. The results for the MIC90 in the series on Staphylococcus aureus [2], against Micrococcus luteus [3] and in the series with Enterococcus faecalis [4] were more than 128 µM, 16 µM (≈ 3.08 µg/mL) and more than 128 µM, respectively. Besides, the Activity result in the series with PC-3, with HeLa and in the series on MCF7 was “Non-toxic” each time.

With `C=C(C)C(C)N(O)c1ccc(Cl)cn1` (racemic), the “diameter of the inhibition zone (DIZ)” value with Enterococcus faecalis [1] is on record as 21 mm; with Staphylococcus aureus [5], 18 mm; in the series with Micrococcus luteus [6] it was 40 mm. Besides, the MIC90 against Staphylococcus aureus [2] is 128 µM (≈ 27.2 µg/mL); against Micrococcus luteus [3], 2 µM (≈ 0.425 µg/mL); against Enterococcus faecalis [4] it was not below 128 µM. For the same compound, the Activity result in the series on PC-3, in the series on HeLa and in the series on MCF7 was “Non-toxic” each time.

Turning to `C=C(C)C(C)N(O)c1ccc(Br)cn1` (racemic), the “diameter of the inhibition zone (DIZ)” value is 19 mm with Enterococcus faecalis [1], 17 mm in the series with Staphylococcus aureus [5] and 35 mm in the series on Micrococcus luteus [6]. The MIC90 with Staphylococcus aureus [2] is more than 128 µM; in the series with Micrococcus luteus [3] it was 4 µM (≈ 1.03 µg/mL); with Enterococcus faecalis [4], more than 128 µM. Besides, the Activity result in the series on PC-3, with HeLa and in the series with MCF7 was “Non-toxic” throughout.

Take `C=C(C)C(C)N(O)c1ccc(I)cn1` (racemic): the “diameter of the inhibition zone (DIZ)” value stood at 19 mm in the series on Enterococcus faecalis [1], 12 mm in the series with Staphylococcus aureus [5] and 38 mm with Micrococcus luteus [6]. The MIC90 against Staphylococcus aureus [2] was more than 128 µM; against Micrococcus luteus [3], 2 µM (≈ 0.608 µg/mL); against Enterococcus faecalis [4], more than 128 µM. The Activity entry with PC-3, with HeLa and in the series with MCF7 was “Non-toxic” throughout.
